The nature of data set [1]: AUClast in mouse at 2 mg/kg, iv. Format: ADME, organism-based. More on the design: dose 2 mg/kg, route intravenous, time 0 - last. The note with it: in vivo.
Data set [2] has as its target Serine/threonine-protein kinase ULK2 (Homo sapiens) (UniProt Q8IYT8). The data set is described as follows: Binding affinity to wild-type human partial length ULK2 (M1 to S301 residues) expressed in mammalian expression system assessed as residual binding level at 1 uM by Kinomescan method relative to control.
Data set [3] relates to Phosphatidylinositol 4,5-bisphosphate 3-kinase catalytic subunit alpha isoform (Homo sapiens), P42336 [E545K]. Description: Binding affinity to human partial length PIK3CA E545K mutant (R108 to N1068 residues) expressed in mammalian expression system assessed as residual binding level at 1 uM by Kinomescan method relative to control.
In data set [4] the target is Serine/threonine-protein kinase PAK 6 (Homo sapiens) (UniProt Q9NQU5). Description: Binding affinity to wild-type human partial length PAK6 (N298 to C681 residues) expressed in bacterial expression system assessed as residual binding level at 1 uM by Kinomescan method relative to control.
The target in data set [5] is High affinity nerve growth factor receptor (Homo sapiens) (UniProt P04629). Description: Binding affinity to wild-type human partial length TRKA (G475 to G790 residues) expressed in mammalian expression system assessed as residual binding level at 1 uM by Kinomescan method relative to control.
High affinity nerve growth factor receptor (Homo sapiens), sequence (P04629 33-796 limits assumed): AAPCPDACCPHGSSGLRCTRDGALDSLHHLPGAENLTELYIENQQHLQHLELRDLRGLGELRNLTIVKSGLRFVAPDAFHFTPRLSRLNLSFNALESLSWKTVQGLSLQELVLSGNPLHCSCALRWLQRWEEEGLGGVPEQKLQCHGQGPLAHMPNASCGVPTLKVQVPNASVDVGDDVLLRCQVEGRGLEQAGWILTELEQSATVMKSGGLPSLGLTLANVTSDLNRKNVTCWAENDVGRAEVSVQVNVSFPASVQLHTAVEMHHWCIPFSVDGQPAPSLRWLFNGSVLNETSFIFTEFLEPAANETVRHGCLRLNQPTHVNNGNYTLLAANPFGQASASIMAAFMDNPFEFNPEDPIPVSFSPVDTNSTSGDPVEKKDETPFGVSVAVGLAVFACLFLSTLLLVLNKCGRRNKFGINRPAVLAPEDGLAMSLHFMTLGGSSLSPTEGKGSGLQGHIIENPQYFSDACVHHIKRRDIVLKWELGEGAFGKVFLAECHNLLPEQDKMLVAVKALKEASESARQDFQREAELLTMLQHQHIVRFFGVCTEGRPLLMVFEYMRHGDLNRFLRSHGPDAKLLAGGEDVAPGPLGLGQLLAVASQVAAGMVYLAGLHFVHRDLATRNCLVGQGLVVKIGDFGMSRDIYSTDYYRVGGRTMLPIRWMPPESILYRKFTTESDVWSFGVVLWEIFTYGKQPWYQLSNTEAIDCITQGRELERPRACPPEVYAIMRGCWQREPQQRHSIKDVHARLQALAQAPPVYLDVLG
In data set [6] the target is Serine/threonine-protein kinase DCLK2 (Homo sapiens) (UniProt Q8N568). The data set is described as follows: Binding affinity to wild-type human partial length DCAMKL2 (K273 to V664 residues) expressed in bacterial expression system assessed as residual binding level at 1 uM by Kinomescan method relative to control.
The target in data set [7] is Microtubule-associated serine/threonine-protein kinase 1 (Homo sapiens) (UniProt Q9Y2H9). Description: Binding affinity to wild-type human partial length MAST1 (S346 to V730 residues) expressed in mammalian expression system assessed as residual binding level at 1 uM by Kinomescan method relative to control.
The target of data set [8] is Serine/threonine-protein kinase Sgk3 (Homo sapiens) (UniProt Q96BR1). The data set is described as follows: Binding affinity to wild-type human partial length SGK3 (M119 to L496 residues) expressed in mammalian expression system assessed as residual binding level at 1 uM by Kinomescan method relative to control.
Serine/threonine-protein kinase Sgk3 (Homo sapiens), sequence (Q96BR1 whole entry, the tested form may be a part): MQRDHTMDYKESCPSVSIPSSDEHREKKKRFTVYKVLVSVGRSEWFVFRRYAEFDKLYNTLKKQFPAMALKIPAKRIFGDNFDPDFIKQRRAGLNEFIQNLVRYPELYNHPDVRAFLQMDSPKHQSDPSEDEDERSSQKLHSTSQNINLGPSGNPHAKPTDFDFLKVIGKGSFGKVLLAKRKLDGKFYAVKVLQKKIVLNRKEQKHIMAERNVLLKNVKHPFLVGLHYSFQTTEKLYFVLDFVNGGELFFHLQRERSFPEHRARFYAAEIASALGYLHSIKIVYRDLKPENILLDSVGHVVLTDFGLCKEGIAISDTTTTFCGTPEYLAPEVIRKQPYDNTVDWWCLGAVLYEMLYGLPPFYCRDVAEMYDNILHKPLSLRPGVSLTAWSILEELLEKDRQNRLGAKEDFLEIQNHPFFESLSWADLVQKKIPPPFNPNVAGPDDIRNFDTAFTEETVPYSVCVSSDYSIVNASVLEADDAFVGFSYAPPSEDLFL
Data set [9] addresses Receptor tyrosine-protein kinase erbB-3 (Homo sapiens) (UniProt P21860). Description: Binding affinity to wild-type human partial length ERBB3 (G684 to A987 residues) expressed in mammalian expression system assessed as residual binding level at 1 uM by Kinomescan method relative to control.
For data set [10], the system named is Epidermal growth factor receptor (Homo sapiens), P00533 [L858R,T790M]. The data set is described as follows: Binding affinity to human partial length EGFR L858R/T790M double mutant (R669 to V1011 residues) expressed in mammalian expression system assessed as residual binding level at 1 uM by Kinomescan method relative to control. In outline: (§1)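 Kinome-wide selectivity panel run by the KINOMEscan method, with the test compound at a single concentration of 1 μM. Wild-type and mutant kinases were profiled in the same screen.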

Data set [11] concerns Epidermal growth factor receptor (Homo sapiens), P00533 [T790M]. Description: Binding affinity to human partial length EGFR T790M mutant (R669 to G1022 residues) expressed in mammalian expression system assessed as residual binding level at 1 uM by Kinomescan method relative to control. In outline:
as §1

The target of data set [12] is Membrane-associated tyrosine- and threonine-specific cdc2-inhibitory kinase (Homo sapiens) (UniProt Q99640). Description: Binding affinity to wild-type human partial length PKMYT1 (A88 to G366 residues) expressed in bacterial expression system assessed as residual binding level at 1 uM by Kinomescan method relative to control.
Membrane-associated tyrosine- and threonine-specific cdc2-inhibitory kinase (Homo sapiens), sequence (Q99640 whole entry, the tested form may be a part): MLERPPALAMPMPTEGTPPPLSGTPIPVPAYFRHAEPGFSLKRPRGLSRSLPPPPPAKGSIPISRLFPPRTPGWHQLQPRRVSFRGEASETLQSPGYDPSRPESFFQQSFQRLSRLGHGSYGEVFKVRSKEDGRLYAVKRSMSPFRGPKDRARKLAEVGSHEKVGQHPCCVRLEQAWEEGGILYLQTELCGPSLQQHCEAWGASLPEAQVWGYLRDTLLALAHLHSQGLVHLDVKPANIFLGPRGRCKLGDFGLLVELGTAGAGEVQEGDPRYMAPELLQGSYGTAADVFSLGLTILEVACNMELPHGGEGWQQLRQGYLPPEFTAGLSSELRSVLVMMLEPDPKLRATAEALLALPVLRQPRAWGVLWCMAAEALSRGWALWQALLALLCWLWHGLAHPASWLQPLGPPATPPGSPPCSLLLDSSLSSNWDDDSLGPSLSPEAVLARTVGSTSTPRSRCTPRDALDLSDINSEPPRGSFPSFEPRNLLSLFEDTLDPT
Data set [13] has as its target Cyclin-dependent kinase 11B (Homo sapiens) (UniProt P21127). The data set is described as follows: Binding affinity to wild-type human partial length CDC2L1 (P353 to G692 residues) expressed in bacterial expression system assessed as residual binding level at 1 uM by Kinomescan method relative to control.
Data set [14] addresses Serine/threonine-protein kinase Nek5 (Homo sapiens) (UniProt Q6P3R8). Description: Binding affinity to wild-type human partial length NEK5 (M1 to M279 residues) expressed in bacterial expression system assessed as residual binding level at 1 uM by Kinomescan method relative to control.
For data set [15], the target named is Serine/threonine-protein kinase 24 (Homo sapiens) (UniProt Q9Y6E0). The data set is described as follows: Binding affinity to wild-type human partial length MST3 (A30 to S311 residues) expressed in bacterial expression system assessed as residual binding level at 1 uM by Kinomescan method relative to control.
In data set [16] the target is Receptor tyrosine-protein kinase erbB-2 (Homo sapiens, UniProt P04626). The data set is described as follows: Inhibition of recombinant His-tagged human ErbB2 cytoplasmic domain expressed in baculovirus expression system by Z-LYTE assay.
Receptor tyrosine-protein kinase erbB-2, sequence (P04626 whole entry, the tested form may be a part): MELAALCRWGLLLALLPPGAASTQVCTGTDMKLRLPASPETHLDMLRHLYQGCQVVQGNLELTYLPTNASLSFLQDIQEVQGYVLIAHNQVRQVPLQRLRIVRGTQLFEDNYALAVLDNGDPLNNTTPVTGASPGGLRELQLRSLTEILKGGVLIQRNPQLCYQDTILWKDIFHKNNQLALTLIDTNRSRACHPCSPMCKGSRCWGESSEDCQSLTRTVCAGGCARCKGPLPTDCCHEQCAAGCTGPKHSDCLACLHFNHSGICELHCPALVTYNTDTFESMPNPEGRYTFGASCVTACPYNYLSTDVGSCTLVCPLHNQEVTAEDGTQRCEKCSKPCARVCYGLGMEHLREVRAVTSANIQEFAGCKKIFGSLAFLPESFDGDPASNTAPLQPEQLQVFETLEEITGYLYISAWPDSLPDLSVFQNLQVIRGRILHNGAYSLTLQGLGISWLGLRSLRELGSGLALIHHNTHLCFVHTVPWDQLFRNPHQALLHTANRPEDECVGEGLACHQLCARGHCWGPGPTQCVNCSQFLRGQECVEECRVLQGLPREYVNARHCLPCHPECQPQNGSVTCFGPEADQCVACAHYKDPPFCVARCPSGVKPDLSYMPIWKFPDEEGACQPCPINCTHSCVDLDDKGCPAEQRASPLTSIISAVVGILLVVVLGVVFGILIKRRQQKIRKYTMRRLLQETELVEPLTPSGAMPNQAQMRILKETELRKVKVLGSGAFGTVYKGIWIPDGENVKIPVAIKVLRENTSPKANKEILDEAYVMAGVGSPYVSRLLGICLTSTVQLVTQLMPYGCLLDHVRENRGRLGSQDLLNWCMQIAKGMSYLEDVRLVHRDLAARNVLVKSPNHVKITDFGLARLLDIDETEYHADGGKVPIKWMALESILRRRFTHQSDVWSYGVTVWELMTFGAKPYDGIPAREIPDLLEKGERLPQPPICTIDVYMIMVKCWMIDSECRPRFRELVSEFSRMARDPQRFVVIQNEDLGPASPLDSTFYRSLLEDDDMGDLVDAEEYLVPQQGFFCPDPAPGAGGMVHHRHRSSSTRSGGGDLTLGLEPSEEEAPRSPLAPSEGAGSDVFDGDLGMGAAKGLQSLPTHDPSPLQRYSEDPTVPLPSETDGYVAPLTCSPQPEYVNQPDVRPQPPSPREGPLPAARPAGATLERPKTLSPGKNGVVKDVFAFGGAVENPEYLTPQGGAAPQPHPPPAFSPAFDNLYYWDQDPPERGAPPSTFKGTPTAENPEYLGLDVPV
For data set [17], the target named is Serine/threonine-protein kinase 38-like (Homo sapiens) (UniProt Q9Y2H1). Description: Binding affinity to wild-type human partial length NDR2 (N34 to E447 residues) expressed in bacterial expression system assessed as residual binding level at 1 uM by Kinomescan method relative to control.
Data set [18] deals with Serine/threonine-protein kinase PAK 3 (Homo sapiens) (UniProt O75914). Description: Binding affinity to wild-type human full length PAK3 (M1 to R544 residues) expressed in bacterial expression system assessed as residual binding level at 1 uM by Kinomescan method relative to control. The method in brief: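 Single-point kinome-wide KINOMEscan binding panel, test compound at 1 μM, run by the provider's standard protocol.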

Data set [19] relates to Phosphatidylinositol 4,5-bisphosphate 3-kinase catalytic subunit alpha isoform (Homo sapiens), P42336 [Q546K]. Description: Binding affinity to human partial length PIK3CA Q546K mutant (R108 to N1068 residues) expressed in mammalian expression system assessed as residual binding level at 1 uM by Kinomescan method relative to control.
The target of data set [20] is Serine/threonine-protein kinase WNK1 (Homo sapiens) (UniProt Q9H4A3). The data set is described as follows: Binding affinity to wild-type human partial length WNK1 (Q194 to A490 residues) expressed in mammalian expression system assessed as residual binding level at 1 uM by Kinomescan method relative to control.
Data set [21] in a line: Metabolic stability in human liver microsomes assessed as parent compound remaining at 1 uM after 30 mins in presence of NADPH by LC/MS/MS analysis. Format: ADME, Microsome. The note with it: read-out: Stability. The method in brief:
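Compound at 1 μM final with 0.5 mg/mL microsomal protein in 100 mM phosphate buffer pH 7.4 at 37 °C, started by adding an NADPH-regenerating system. Reactions were quenched with cold acetonitrile at 0 and 30 min and spun down. Supernatant was analysed by LC-MS/MS. The 0-min sample, quenched before NADPH addition, was set as 100%, and percent parent remaining came from peak areas.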

The target of a further data set is Activated CDC42 kinase 1 (Homo sapiens, UniProt Q07912). The data set is described as follows: Binding affinity to wild-type human partial length TNK2 (S159 to D474 residues) expressed in bacterial expression system assessed as residual binding level at 1 uM by Kinomescan method relative to control.
Activated CDC42 kinase 1, sequence (Q07912 whole entry, looked up, the tested form may be a part): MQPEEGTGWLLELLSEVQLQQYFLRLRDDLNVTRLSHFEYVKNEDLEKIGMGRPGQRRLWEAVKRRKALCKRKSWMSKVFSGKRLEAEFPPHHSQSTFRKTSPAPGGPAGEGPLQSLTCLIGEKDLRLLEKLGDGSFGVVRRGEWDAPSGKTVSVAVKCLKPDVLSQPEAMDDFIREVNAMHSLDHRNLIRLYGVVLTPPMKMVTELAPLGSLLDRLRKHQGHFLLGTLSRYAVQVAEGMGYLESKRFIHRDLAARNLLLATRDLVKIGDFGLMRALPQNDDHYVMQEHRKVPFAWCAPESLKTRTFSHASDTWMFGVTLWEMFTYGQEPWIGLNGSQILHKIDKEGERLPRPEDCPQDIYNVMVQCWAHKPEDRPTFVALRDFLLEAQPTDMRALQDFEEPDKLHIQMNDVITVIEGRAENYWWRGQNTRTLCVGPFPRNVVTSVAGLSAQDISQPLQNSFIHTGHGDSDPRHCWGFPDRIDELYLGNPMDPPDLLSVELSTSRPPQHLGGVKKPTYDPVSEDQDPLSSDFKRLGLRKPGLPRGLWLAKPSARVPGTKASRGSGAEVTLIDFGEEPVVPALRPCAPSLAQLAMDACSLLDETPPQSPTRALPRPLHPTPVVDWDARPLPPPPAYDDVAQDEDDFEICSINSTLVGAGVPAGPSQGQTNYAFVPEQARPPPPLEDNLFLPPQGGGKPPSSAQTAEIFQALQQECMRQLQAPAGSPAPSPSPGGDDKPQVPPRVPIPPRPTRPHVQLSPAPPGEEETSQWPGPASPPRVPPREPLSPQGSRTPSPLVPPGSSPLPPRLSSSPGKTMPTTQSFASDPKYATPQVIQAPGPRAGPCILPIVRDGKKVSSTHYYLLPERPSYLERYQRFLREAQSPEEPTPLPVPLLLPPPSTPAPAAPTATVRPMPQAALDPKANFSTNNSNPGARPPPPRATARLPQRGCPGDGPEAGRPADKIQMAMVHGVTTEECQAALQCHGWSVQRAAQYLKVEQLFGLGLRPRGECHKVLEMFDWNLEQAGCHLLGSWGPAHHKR
The target of data set [22] is Mitogen-activated protein kinase kinase kinase 4 (Homo sapiens) (UniProt Q9Y6R4). The data set is described as follows: Binding affinity to wild-type human partial length MAP3K4 (G1319 to E1608 residues) expressed in bacterial expression system assessed as residual binding level at 1 uM by Kinomescan method relative to control.

pIC50: −log10 of the molar value.

Serine/threonine-protein kinase ULK2 (Homo sapiens), sequence (Q8IYT8 whole entry, the tested form may be a part, canonical isoform): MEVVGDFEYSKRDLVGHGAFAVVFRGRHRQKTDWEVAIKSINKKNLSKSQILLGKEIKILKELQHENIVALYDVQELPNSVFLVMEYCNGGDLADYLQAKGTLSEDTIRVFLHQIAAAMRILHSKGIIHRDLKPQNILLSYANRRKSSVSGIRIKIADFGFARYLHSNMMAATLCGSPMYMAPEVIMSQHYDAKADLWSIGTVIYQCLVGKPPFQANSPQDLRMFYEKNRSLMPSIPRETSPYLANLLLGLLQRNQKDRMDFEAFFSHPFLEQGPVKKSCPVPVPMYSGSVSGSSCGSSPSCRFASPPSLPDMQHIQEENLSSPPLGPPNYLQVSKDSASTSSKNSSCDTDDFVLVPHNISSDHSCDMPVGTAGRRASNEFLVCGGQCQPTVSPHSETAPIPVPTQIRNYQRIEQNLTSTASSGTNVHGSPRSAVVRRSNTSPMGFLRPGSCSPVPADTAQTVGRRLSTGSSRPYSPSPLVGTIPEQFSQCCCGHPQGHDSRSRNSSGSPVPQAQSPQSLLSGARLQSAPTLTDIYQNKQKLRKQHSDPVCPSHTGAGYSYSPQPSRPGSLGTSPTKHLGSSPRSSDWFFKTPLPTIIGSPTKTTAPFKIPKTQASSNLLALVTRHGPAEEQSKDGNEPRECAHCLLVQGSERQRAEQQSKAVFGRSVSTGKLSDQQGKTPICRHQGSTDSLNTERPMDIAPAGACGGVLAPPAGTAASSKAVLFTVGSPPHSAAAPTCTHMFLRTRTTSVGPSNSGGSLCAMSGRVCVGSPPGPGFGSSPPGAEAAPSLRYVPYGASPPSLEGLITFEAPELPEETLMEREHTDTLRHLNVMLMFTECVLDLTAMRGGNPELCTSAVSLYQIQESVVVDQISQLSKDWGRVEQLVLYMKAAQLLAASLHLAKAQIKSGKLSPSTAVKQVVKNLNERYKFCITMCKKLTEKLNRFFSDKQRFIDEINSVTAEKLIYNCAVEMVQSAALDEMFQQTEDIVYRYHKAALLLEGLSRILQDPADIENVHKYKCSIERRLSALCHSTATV

The compound `C=CC(=O)Nc1cc(Nc2ncc(Cl)c(Nc3ccccc3S(=O)(=O)C(C)C)n2)c(OC)cc1N(C)CCN(C)C` showed an AUC(0-t) in data set [1] of 1290 ng·h/mL. Also, the Activity in data set [2] was determined as 4.3%; in data set [3], 54%; in data set [4], 96%; in data set [5] it was 13%; in data set [6], 14%; in data set [7], 3.2%. For the same compound, the Activity in data set [8] stood at 53%; in [9], 91%; in data set [10], 0.95%; in data set [11], 0%; in data set [12] it was 80%; in data set [13] it was 75%. Besides, the Activity in data set [14] was determined as 80%; in [15], 39%; in data set [17], 54%; in data set [18], 23%; in data set [19], 83%; in data set [20] it was 100%. The Activity worked out at 0.15% on Activated CDC42 kinase 1 and 67% in data set [22]. In addition, in [16], the pIC50 was 7.43. In data set [21], the remaining at 0.5 h, 1 µM turned out to be 16%.

The values are drawn from ChEMBL document CHEMBL4382192, “Discovery of a potent dual ALK and EGFR T790M inhibitor” (Eur J Med Chem, 2017).
